Source: PubChem (The Scripps Research Institute Molecular Screening Center)
Hits are enriched below; roughly 1.8% of the tested compounds scored in any of these assays.
MC4R antag cAMP: antagonists of human melanocortin 4 receptor (MC4R) | P32245 | MC4R-expressing cells, MTII-stimulated cAMP, LANCE TR-FRET | inhibition, % at 6.5 µM | 0.48% of 360,000 active | AID 540295;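 active = inhibition above its plate's cutoff, the mean of tested wells on that plate plus 3 SD, cut at about 29% in these data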;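 note: 0% = Melanotan II alone and 100% = Melanotan II plus saturating MCL0020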
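Test system: U2OS cells stably expressing human melanocortin 4 receptor (MC4R); also added: Melanotan II challenge; compound: 6.5 µM single dose; timing: 30-min compound preincubation, 1-h Melanotan II challenge, 1-h detection, room temperature; signal: Eu-cAMP/anti-cAMP TR-FRET, emission 671 nm; repeats: one well per compound, no replicates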
MC4R barr agon: human MC4R agonism via beta-arrestin; P32245; U2OS MC4R beta-arrestin complementation, luminescence; percent of melanotan II response, DMSO zero; activation, % at 8.9 µM; 0.98% of 360,000 active;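 active = activation above a per-plate cutoff, the mean activation of sample wells on that plate plus 3 SD, cut at about 8% in these data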
TLR4 MyD88 comp: inhibitors of human TLR4-MyD88 binding | O00206+Q99836 | HeLa CL3-4 TLR4/MyD88 BLA complementation, FRET ratio | inhibition, % at 8.4 µM | 0.18% of 200,000 active | AID 861; in the data active = inhibition above about 25%;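 note: 0% = vehicle and 100% = reference inhibitor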
NOD2 RIPK2 PPI: NOD2-RIPK2 protein interaction inhibition; O43353; 0.38% of 360,000 active; CHO BLA complementation NOD2-RIPK2, CCF4 ratio; inhibition, % at 4.98 µM; in the data active = inhibition above about 21%;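 note: 0% = vehicle only and 100% = reference blocker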
Target sequence (O43353 whole entry, looked up): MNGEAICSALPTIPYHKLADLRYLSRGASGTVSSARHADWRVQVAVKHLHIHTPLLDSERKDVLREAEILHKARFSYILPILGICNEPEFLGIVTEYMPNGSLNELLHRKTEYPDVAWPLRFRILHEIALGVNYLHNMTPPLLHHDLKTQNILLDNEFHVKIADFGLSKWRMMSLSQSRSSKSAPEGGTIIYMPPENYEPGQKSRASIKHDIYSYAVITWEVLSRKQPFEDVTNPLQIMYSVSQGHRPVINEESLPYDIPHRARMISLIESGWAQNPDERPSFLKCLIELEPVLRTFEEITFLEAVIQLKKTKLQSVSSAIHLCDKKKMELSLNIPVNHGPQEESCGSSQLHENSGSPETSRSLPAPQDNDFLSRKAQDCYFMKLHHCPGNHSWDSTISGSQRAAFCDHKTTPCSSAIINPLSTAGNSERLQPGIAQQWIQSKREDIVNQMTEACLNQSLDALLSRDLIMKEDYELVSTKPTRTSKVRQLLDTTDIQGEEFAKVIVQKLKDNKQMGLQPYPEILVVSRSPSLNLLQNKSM
TLR9-MyD88 inh: TLR9-MyD88 interaction inhibition. inhibition, % at 4.98 µM. Q9NR96+Q99836. 0.21% of 340,000 active. CHO BLA complementation TLR9-MyD88, CCF4 FRET ratio;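 active = inhibition above the mean over all tested compounds plus 3 SD, cut at about 21% in these data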;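 note: 0% = DMSO only wells and 100% = clavulanate BLA inhibitor control wells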
MC4R barr conf: human MC4R beta-arrestin agonism confirmation | shares compounds with MC4R barr agon | U2OS MC4R beta-arrestin recruitment, luminescence; scaled DMSO 0%, Melanotan II 100% | activation, % at 8.9 µM | 31% of 2,400 active | AID 602192;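 active = mean activation across replicates above the hit cutoff set in the earlier primary screen, cut at about 8% in these data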
MOR DOR agonist: counter-screen for MC4R agonists: agonists of mu-delta opioid heterodimer; shares compounds with MC4R barr agon; U2OS PathHunter beta-arrestin, beta-gal luminescence; percent of deltorphin B response, DMSO zero; activation, % at 9.2 µM; 5.8% of 2,400 active;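 active = mean activation across replicates exceeds the hit threshold derived in the earlier primary screen, cut at about 18% in these data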;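 note: 100% = deltorphin B at 0.9 µM final and 0% = DMSO alone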
* = called active by the depositor; nt = no result shown; ! = a repeat was not active.

SMILES	MC4R antag cAMP	MC4R barr agon	TLR4 MyD88 comp	NOD2 RIPK2 PPI	TLR9-MyD88 inh	MC4R barr conf	MOR DOR agonist
CC(=O)Nc1cc(-c2ccc(CO)cc2)cn2c(-c3cccc(C(F)(F)F)c3)cnc12	9.2	18.6*	nt	1.4	nt	20.5*	2.9
CCCCCCCCCCOC(=O)Cn1c(COc2ccc(OC)cc2)[n+](C)c2ccccc21	8.2	34.7*	nt	5.3	-5.9	18.7*	23.9*!
C/C(=N\Nc1ccc(C#N)cc1[N+](=O)[O-])c1ccc(O)cc1	4.4	10.2*	nt	-9.2	-4.4	5.5	7.8
CNC(=S)NNC(=O)c1cccc(N(C)C)c1	0.3	-0.6	-2.3	0.1	-1.4	nt	nt
O=C(COC(=O)/C=C/c1ccccc1Cl)NCCc1ccc(Cl)cc1Cl	17.1	9.9*	6.9	-6.4	-9.7	0.7	3.0
Cc1ccc(C(=O)N2c3ccccc3N=C(c3ccccc3)C2C(=O)NC(C)C)cc1 (centres undefined)	nt	nt	nt	-10.1	nt	nt	nt
S=c1[nH]c(-c2ccc(Br)cc2)cn1CCc1ccccc1	3.7	19.0*	4.0	-8.6	3.8	-0.8	5.2
O=C(C(=Cc1ccc(F)cc1)c1ccccc1)c1ccc(O)cc1	4.4	0.5	nt	2.7	3.5	nt	nt
C=CCn1c(SCC(=O)Nc2ccc(C(=O)OC(C)C)cc2)nnc1-c1cccs1	16.5	23.2*	8.8	-6.1	-9.9	1.2	1.9
Clc1ccc(Cl)c(-c2nn3c(COc4ccccc4)nnc3s2)c1	11.7	17.2*	5.8	0.4	-2.9	11.4*	3.5
CN(Cc1ccccc1)C(=O)c1ccc(Nc2nc(C(N)Cc3ccc(C(F)(F)F)cc3)cs2)nc1 (centres undefined)	20.2	40.3*	nt	7.1	nt	22.2*	33.4*
CCOc1ccc(N(CC(=O)N2CCc3ccccc32)S(=O)(=O)c2c(C)noc2C)cc1	5.7	-1.5	-9.1	2.5	-1.4	nt	nt
Cc1ccc(-n2nc(-c3ccc(N)cc3)cc2N)cc1	0.3	0.0	-6.2	-9.5	12.5	nt	nt
CCOC(=O)c1c(C)[nH]c(C(=O)NNC(=O)c2ccccc2F)c1C	7.2	2.9	nt	-13.1	-5.3	nt	nt
Cc1sc2nc(CN(C(=O)c3cccs3)C3CCCC3)[nH]c(=O)c2c1C	8.8	0.1	-5.8	-9.5	-4.5	nt	nt
O=S(=O)(N(Cc1ccccc1)[C@H](CO)Cc1ccccc1)N(Cc1ccccc1)[C@H](CO)Cc1ccccc1	14.3	28.1*	nt	-2.4	-15.2	7.2	6.0
COc1ccc(-c2sc3ccc(N4CCOCC4)cc3c2C#CC(C)(C)O)cc1	18.4	22.7*	nt	-3.4	-3.8	7.9	2.3
O=C(CCNC(=O)c1ccc(Cl)cc1)NCCCN1CCOCC1	17.8	-0.7	nt	-3.0	4.6	nt	nt
COc1cc2c(cc1OC)C(c1ccc(-c3ccc(Cl)cc3Cl)o1)=NCC2	-10.1	11.8*	-3.7	9.0	-0.8	7.4	4.1
Cc1cc(C)cc(OCc2nnc(SCC(=O)N3CCN(c4ccccc4)CC3)o2)c1	0.3	10.0*	6.8	2.8	-1.1	4.0	12.0
CC(=O)Nc1cc(-c2ccc(N)nc2)cn2c(-c3cccc(C(F)(F)F)c3)cnc12	0.6	19.0*	nt	5.2	nt	9.8*	2.9
Cn1c(=O)c(C(=O)CSc2ccccc2)c(N)n(Cc2ccccc2)c1=O	-1.5	29.5*	-1.9	-4.6	-0.7	0.9	8.7
CC(/C=N/NC(=O)c1cccs1)=C\c1ccccc1	-15.0	15.9*	0.3	3.3	-0.5	2.2	8.6
CCOC(=O)C1(C)CCCCCN1C(=O)c1ccc(OC)c(C(F)(F)F)c1 (centres undefined)	13.3	10.3*	nt	4.8	nt	3.4	5.1
CC(SC1=Nc2ccccc2C2CC=NN12)C(=O)NC1(C#N)CCCCC1 (centres undefined)	0.1	-1.3	nt	-10.6	-2.7	nt	nt
SMILES	MC4R antag cAMP	MC4R barr agon	TLR4 MyD88 comp	NOD2 RIPK2 PPI	TLR9-MyD88 inh	MC4R barr conf	MOR DOR agonist
CCOc1ccc(-c2nnn(CC(=O)Nc3cc(OC)cc(OC)c3)n2)cc1OCC	-1.9	11.1*	-0.5	-1.0	9.7	4.1	7.4
CC(C)(C)OC(=O)N1CCc2onc(-c3ccccc3[N+](=O)[O-])c2C1=O	nt	nt	nt	-2.0	nt	nt	nt
O=C(C1CCCCC1)N1C[C@@H](n2cc(-c3ccc(F)cc3)nn2)[C@H](O)C[C@@H]1c1ccc(Cl)cc1	9.4	12.4*	nt	2.3	-0.3	-2.2	10.1
CCN(CC(=O)NCc1cccs1)C(=O)Cc1ccc(Cl)c(Cl)c1	0.9	-1.4	nt	-7.8	2.5	nt	nt
COc1ccc(/C=N/OC(=O)Nc2ccccc2OC)cc1	-20.6	-2.6	-2.1	-1.6	-4.8	nt	nt
COc1cc(NC(=O)C2=C(N3CCOCC3)/C(=C\c3ccc(N(C)C)cc3)CCC2)cc(OC)c1OC	-15.1	2.1	6.2	-14.3	7.6	nt	nt
O=C(NC1CCCCC1)C1c2ccccc2OCC(=O)N1Cc1cccnc1 (centres undefined)	nt	nt	nt	-10.6	nt	nt	nt
CC(OC(=O)c1c2c(nc3ccccc13)/C(=C\c1ccc3c(c1)OCO3)CCC2)C(=O)Nc1ccc(S(N)(=O)=O)cc1 (centres undefined)	10.2	-0.4	12.2	3.6	5.3	nt	nt
O=C(COC(=O)c1cccnc1Nc1ccccc1F)NCc1ccc2c(c1)OCO2	-0.5	10.5*	-4.5	-8.8	0.5	2.5	1.8
Cc1onc(-c2ccccc2Cl)c1C(=O)N1CCC(Cc2ccccc2)CC1	0.2	-0.2	nt	6.6	-2.5	nt	nt
C=CCN(CC=C)C(=S)Nc1ccc(OC)c(OC)c1	-4.6	-0.2	-1.3	-4.7	0.4	nt	nt
O=C(Cc1cccs1)Nc1cccc(-c2nc3cc4ccccc4cc3[nH]2)c1	19.4	10.6*	-7.1	4.5	-0.2	13.9*	5.7
O=C(NCCN1CCC(n2c(=O)[nH]c3ccccc32)CC1)c1ccc(F)c(F)c1	nt	nt	nt	-14.6	nt	nt	nt
CCc1ccc(C(=O)NNC(=O)CCc2nc3ccccc3c(=O)[nH]2)cc1	10.5	-0.3	nt	-10.3	-26.4	nt	nt
COc1cc(NC(=O)COc2cccc3c2OC(C)(C)C3)cc(OC)c1OC	-6.2	-0.3	nt	-5.5	6.7	nt	nt
Cc1cccc(OCC(=O)Nc2nc3ccc([N+](=O)[O-])cc3s2)c1	7.3	0.9	-14.0	-8.1	-9.7	nt	nt
CCOc1ccc(-c2nnn(CC(=O)Nc3cc(OC)ccc3OC)n2)cc1OCC	1.9	0.2	-10.8	-0.7	-5.6	nt	nt
Cc1ccccc1OCc1nnc(SCC(=O)Nc2ccc3nc(SCC(=O)Nc4ccccc4)sc3c2)n1C	-1.2	18.4*	7.8	-5.0	-6.7	6.5	4.6
CC(C)(C)OC(=O)N[C@@H](Cc1ccccc1)c1nnc(SCC(=O)O)o1	2.2	-2.0	13.8	2.0	-3.1	nt	nt
O=C(/C=C/c1cccc(F)c1)OCC(=O)N1CCc2ccccc21	8.3	28.1*	nt	6.3	-7.1	-0.2	3.2
